Measurements from different studies.
Protocols differ between the studies behind these lines. pIC50: −log10 of the molar value.

Compound	target or system	assay	test system	conditions	quantity	value
CONc1ccnc(Nc2cccc(-c3cccnc3)c2)n1	–	–	PAMPA	50 nM, 30 min	Papp	1300 ×10⁻⁶ cm/s
Cn1ccnc1CNc1nc(-c2ccccn2)nc2ccccc12	–	–	PAMPA	10 µM, 3 h, pH 7.4	Papp	27 ×10⁻⁶ cm/s
CCCCCCCCCCCCCCCCOP(=O)([O-])OCC[N+](C)(C)C	DH82	cell growth or viability, MTS	–	24 h	CC50	> 20 µM
c1ccc(C2CCN(c3nc(-c4cnn5c4CCCC5)nc4ccccc34)C2)nc1 (stereo not shown)	–	–	PAMPA	10 µM, 3 h, pH 7.4	Papp	36.7 ×10⁻⁶ cm/s
COC(=O)c1c(C)ncn1CC(c1c[nH]c2ccc(C)cc12)c1c[nH]c2ccc(C)cc12	DH82	cell growth or viability, MTS	–	24 h	CC50	> 20 µM
CC1(C)CC[C@]2(C)CC[C@]3(C)[C@H]4CC=C5[C@@H](CC[C@H](O)C5(C)C)[C@]4(C)CC[C@@]3(C)[C@@H]2C1	HCT-116	cell growth or viability, WST-1	–	–	pIC50	4.18
CCOC(=O)[C@@]12C[C@@H]1[C@@H](n1ccc3c(NC)nc(C#Cc4ccc(Cl)s4)nc31)[C@H](O)[C@@H]2O	–	–	male Sprague-Dawley rat, plasma	oral, 1 mg/kg	AUC(0-t)	34 ng·h/mL
CC(C)Nc1ccnc(Nc2cccc(-c3cc[nH]n3)c2)n1	–	–	PAMPA	50 nM, 30 min	Papp	1740 ×10⁻⁶ cm/s
CC(=O)O[C@@H]1c2c(ccc3ccc(=O)oc23)OC(C)(C)[C@@H]1OC(=O)C1(C)OC1C (stereo partly shown)	HCT-116	cell growth or viability, WST-1	–	–	pIC50	4.30
c1ccc(-c2nc(N3CCCC3c3ccccn3)c3ccccc3n2)nc1 (stereo not shown)	–	–	PAMPA	10 µM, 3 h, pH 7.4	Papp	21.4 ×10⁻⁶ cm/s
